Measured values as given in ChEMBL document CHEMBL1135421, “2-(Anilinomethyl)imidazolines as alpha1 adrenergic receptor agonists: the discovery of alpha1a subtype selective 2'-alkylsulfonyl-substituted analogues” (J Med Chem, 2002).
“And” between values parts separate entries of the source, which are not always exact repeats. Equal entries are not always repeated.

Legend:
[1] = molecular target: T1, Alpha-1D adrenergic receptor (Homo sapiens, UniProt P25100); assay: Agonist potency at Alpha-1D adrenergic receptor assayed in rat-1 fibroblasts expressing human Alpha-1D adrenergic receptor; format: functional
T1 sequence (P25100 whole entry): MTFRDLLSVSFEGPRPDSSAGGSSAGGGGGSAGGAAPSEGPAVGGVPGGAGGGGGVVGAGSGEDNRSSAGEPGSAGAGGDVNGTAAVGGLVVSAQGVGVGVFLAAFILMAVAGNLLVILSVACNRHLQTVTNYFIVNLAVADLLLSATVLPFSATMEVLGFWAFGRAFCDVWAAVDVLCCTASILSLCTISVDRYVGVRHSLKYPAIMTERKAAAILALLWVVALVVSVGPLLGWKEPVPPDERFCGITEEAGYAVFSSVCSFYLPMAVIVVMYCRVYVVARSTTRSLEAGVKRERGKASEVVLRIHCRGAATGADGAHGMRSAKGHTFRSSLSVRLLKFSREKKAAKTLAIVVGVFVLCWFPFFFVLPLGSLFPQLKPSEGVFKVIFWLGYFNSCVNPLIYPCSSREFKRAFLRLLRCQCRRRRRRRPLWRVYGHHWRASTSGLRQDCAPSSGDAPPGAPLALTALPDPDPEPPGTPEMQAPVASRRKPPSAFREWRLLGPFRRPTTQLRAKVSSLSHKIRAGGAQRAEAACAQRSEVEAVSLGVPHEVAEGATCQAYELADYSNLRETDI
Method in brief: (§1)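 Rat-1 fibroblasts expressing human α1a/α1b/α1d, grown in DMEM with 10% heat-inactivated FBS and 0.6 mg/mL G418, plated 6000 cells/well and cultured 48 h at 37 °C. Loaded 2 h at 37 °C with Calcium Green (4 μM), 0.2% pluronic acid and 2.5 mM probenecid in HEPES buffer pH 7.4. FLIPR read at room temperature: 10 s baseline, then 50 s after compound. 11-point curves as % of 40 μM phenylephrine response, top concentration typically 5 μM.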

[2] = molecular target: T2, Alpha-1B adrenergic receptor (Homo sapiens, UniProt P35368); assay: Agonist potency at Alpha-1B adrenergic receptor expressed in rat-1 fibroblasts; format: functional
T2 sequence (P35368 whole entry): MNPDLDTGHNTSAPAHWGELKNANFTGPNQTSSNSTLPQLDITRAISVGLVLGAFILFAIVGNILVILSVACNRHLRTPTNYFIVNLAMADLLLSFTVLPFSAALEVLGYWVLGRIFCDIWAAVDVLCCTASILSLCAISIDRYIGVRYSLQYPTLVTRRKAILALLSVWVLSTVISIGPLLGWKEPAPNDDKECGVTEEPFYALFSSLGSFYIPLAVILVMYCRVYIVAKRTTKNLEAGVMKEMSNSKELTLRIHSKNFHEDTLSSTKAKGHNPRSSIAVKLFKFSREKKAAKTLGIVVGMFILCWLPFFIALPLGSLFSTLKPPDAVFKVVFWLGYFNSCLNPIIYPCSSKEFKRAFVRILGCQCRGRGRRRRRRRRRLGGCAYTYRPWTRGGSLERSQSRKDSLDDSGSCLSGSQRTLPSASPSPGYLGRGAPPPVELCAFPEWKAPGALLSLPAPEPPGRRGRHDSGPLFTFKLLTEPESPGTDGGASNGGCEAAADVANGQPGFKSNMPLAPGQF

[3] = molecular target: T3, Alpha-2A adrenergic receptor (Homo sapiens, UniProt P08913); assay: Agonist potency at Alpha-2A stably expressed in CHO cells.; format: functional, cell-based
T3 sequence (P08913 whole entry): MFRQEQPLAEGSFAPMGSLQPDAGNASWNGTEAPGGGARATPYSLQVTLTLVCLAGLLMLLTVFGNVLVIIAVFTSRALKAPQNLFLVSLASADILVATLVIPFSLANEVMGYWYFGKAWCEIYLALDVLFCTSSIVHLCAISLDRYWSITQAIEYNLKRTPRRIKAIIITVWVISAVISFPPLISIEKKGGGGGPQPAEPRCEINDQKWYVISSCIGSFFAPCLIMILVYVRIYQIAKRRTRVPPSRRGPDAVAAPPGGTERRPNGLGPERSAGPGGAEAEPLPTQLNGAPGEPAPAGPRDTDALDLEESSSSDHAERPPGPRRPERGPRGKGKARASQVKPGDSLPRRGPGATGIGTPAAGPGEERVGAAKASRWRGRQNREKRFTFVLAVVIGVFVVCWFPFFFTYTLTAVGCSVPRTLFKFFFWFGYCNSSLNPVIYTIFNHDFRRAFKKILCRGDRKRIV

[4] = molecular target: T2, Alpha-1B adrenergic receptor; assay: Affinity to human Alpha-1B adrenergic receptor determined by radioligand binding techniques from rat-1 fibroblasts membranes
[5] = molecular target: T4, Alpha-1A adrenergic receptor (Homo sapiens, UniProt P35348); assay: Agonist potency at Alpha-1 adrenergic receptor assayed in rat-1 fibroblasts expressing human Alpha-1 adrenergic receptor; format: functional; method in brief: as §1
T4 sequence (P35348 whole entry): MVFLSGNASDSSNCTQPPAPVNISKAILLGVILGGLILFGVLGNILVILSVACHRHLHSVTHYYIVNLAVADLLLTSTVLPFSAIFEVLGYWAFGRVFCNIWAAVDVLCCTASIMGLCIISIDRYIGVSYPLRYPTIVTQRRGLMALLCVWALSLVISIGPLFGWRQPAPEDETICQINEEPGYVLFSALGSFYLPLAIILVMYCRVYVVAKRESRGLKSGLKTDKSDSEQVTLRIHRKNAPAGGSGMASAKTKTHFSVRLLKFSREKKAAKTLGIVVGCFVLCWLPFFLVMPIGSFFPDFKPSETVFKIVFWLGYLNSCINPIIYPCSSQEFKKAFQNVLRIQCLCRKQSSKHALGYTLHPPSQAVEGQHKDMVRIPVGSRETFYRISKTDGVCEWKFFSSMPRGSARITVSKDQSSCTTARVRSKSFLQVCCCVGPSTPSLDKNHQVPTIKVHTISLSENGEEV

[6] = molecular target: T5, Alpha-2C adrenergic receptor (Homo sapiens, UniProt P18825); assay: Agonist potency at Alpha-2C adrenergic receptor assayed in CHO cells expressing human Alpha-2C adrenergic receptor; format: functional, cell-based
T5 sequence (P18825 whole entry): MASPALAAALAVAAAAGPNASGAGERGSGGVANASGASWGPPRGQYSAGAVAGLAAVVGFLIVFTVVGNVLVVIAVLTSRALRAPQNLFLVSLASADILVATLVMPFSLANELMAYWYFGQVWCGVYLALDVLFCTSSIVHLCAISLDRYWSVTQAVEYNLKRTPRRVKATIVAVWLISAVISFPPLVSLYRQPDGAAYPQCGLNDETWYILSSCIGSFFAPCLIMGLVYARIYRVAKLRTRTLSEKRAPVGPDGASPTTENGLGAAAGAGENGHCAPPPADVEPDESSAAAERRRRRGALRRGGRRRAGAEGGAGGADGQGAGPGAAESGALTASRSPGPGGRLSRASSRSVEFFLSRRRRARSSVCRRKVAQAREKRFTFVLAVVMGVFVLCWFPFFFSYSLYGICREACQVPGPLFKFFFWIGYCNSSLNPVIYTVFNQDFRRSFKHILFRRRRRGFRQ

[7] = molecular target: T6, Alpha-2C adrenergic receptor (Homo sapiens) (UniProt P18825); assay: Efficacy as percentage of the maximal effect observed for nonselective agonist UK-14304 in CHO cells expressing human Alpha-2C adrenergic receptor; format: functional, cell-based
T6 sequence (whole entry): T5 sequence (P18825 whole entry)

[8] = molecular target: T7, Alpha-1A adrenergic receptor (Homo sapiens) (UniProt P35348); assay: Efficacy as % of the maximal effect observed for nonselective agonist phenylephrine in rat-1 fibroblasts expressing human Alpha-1 adrenergic receptor; format: functional; method in brief: as §1
T7 sequence (whole entry): T4 sequence (P35348 whole entry)

[9] = molecular target: T8, Alpha-2A adrenergic receptor (Homo sapiens) (UniProt P08913); assay: Efficacy as percentage of the maximal effect observed for nonselective agonist UK-14304 in CHO cells expressing human Alpha-2A adrenergic receptor; format: functional, cell-based
T8 sequence (whole entry): T3 sequence (P08913 whole entry)

[10] = molecular target: T4, Alpha-1A adrenergic receptor; assay: Affinity to Alpha-1 adrenergic receptor determined by radioligand binding techniques from rat-1 fibroblasts membranes
[11] = molecular target: T5, Alpha-2C adrenergic receptor; assay: Affinity to human Alpha-2C adrenergic receptor determined by radioligand binding techniques from chinese hamster ovary (CHO) cells; format: cell-based
[12] = molecular target: T1, Alpha-1D adrenergic receptor; assay: Affinity to human Alpha-1D adrenergic receptor determined by radioligand binding techniques from rat-1 fibroblasts membranes
[13] = molecular target: T3, Alpha-2A adrenergic receptor; assay: Affinity to human Alpha-2A adrenergic receptor determined by radioligand binding techniques from chinese hamster ovary (CHO) cells; format: cell-based
[14] = molecular target: T9, Alpha-2B adrenergic receptor (Homo sapiens, UniProt P18089); assay: Affinity to human Alpha-2B adrenergic receptor determined by radioligand binding techniques from chinese hamster ovary (CHO) cells; format: cell-based
T9 sequence (P18089 whole entry): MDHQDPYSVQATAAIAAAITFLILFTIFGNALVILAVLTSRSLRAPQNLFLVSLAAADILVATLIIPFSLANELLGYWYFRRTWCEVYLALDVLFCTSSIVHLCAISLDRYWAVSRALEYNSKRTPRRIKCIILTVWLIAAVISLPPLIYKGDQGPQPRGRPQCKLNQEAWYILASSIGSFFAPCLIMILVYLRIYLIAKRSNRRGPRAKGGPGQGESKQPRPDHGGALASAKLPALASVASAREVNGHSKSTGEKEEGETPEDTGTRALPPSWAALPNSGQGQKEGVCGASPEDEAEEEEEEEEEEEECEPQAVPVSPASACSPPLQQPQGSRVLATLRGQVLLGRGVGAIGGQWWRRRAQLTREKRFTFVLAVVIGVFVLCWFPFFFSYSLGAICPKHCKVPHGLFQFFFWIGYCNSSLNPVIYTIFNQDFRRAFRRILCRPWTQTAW

EC50 [1] | EC50 [2] | EC50 [3] | Ki [4] | EC50 [5] | EC50 [6] | Max [7] | Max [9] | Ki [10] | SMILES | Max [8] | Ki [11] | Ki [12] | Ki [13] | Ki [14]
> 100 µM | > 100 µM | > 10 µM | 11.2 µM | 0.158 µM | 2 µM | 87% | 34% | 1.12 µM | CS(=O)(=O)Nc1ccc(F)c([C@@H](O)CN)c1 [NS-49] | 109% |  |  |  | 
 |  |  |  |  |  |  | 88% |  | Cc1cc(C(C)(C)C)c(O)c(C)c1CC1=NCCN1 |  |  |  |  | 
> 100 µM | > 100 µM | > 10 µM | 2.14 µM | > 100 µM | 6.31 µM | 69% | 29% | 0.617 µM | O=S1(=O)CCCc2cccc(NCC3=NCCN3)c21 |  | 2.69 µM | > 15.8 µM | 0.794 µM | 

SMILES | EC50 [1] | EC50 [2] | EC50 [3] | Ki [4] | EC50 [5] | EC50 [6] | Max [7] | Max [9] | Ki [10] | Max [8] | Ki [11] | Ki [12] | Ki [13] | Ki [14]
COc1ccc(S(C)(=O)=O)c(NCC2=NCCN2)c1 | > 100 µM | > 100 µM | > 10 µM and 3.31 µM | 4.57 µM | 0.0141 µM |  | 49% | 16% | 1.62 µM | 102% | > 5.01 µM | 7.59 µM | 3.63 µM | > 6.31 µM
